Rows were chosen to be rich in hits. Some 1.5% of all compounds tested hit in one or more screens of this group.
APJ ag: agonists of human apelin receptor APJ, primary screen, CHO-K1 cells, PathHunter beta-arrestin, luminescence; 0% DMSO wells, 100% apelin; activation, % at 20 µM; hit rate 0.11% among 330,000; AID 2520, 2010;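 active = activation more than six SD over the plate average, tested at 20 µM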;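 also: 0% = DMSO alone and 100% = apelin-13 at 10 nM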
Target sequence (P35414 whole entry, looked up): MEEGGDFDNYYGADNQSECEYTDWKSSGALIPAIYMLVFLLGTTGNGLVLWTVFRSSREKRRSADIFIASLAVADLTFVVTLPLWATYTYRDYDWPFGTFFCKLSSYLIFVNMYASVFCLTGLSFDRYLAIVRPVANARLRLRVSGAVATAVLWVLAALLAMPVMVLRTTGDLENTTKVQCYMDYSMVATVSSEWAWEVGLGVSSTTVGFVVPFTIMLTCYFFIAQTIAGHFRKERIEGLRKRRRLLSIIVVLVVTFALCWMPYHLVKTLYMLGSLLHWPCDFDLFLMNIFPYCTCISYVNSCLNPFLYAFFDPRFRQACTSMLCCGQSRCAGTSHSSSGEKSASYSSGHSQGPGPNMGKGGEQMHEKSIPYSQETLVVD
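system = engineered CHO-K1 APJ arrestin reporter cells | input = 1000 cells per well | timing = overnight seeding, 90 min compound at 25 °C, 1 h detection | measured by = enzyme-fragment complementation luminescence | read-out = beta-arrestin recruitment to APJ as agonist activity, luminescent signal | control set = negative DMSO alone, positive Apelin-13 at 10 nM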
APJ antagonist: antagonists of human apelin receptor APJ, primary screen, CHO-K1 cells, beta-arrestin complementation, luminescence | P35414 | inhibition, % at 20 µM | hit rate 0.32% among 330,000 | AID 2521, 2010;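 active = inhibition above about 40% at 20 µM, limit read from the data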;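 also: cells challenged with 10 nM apelin-13 agonist together with compound; plate controls were apelin-13 plus DMSO wells for no effect and DMSO wells lacking apelin-13 for full effect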
CXCR6 inh: CXCR6 receptor inhibitors, primary screen, cell-based, beta-arrestin, luminescence, CHO-K1 PathHunter, 1536-well. AID 602244, 2012. hit rate 0.36% among 360,000. inhibition, % at 20 µM. C-X-C chemokine receptor type 6 (Homo sapiens), O00574; in the data active = inhibition above about 34%, passing the limit was not always enough;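 also: antagonist mode with CXCL16 agonist at 10 nM final; 0% = 10 nM CXCL16 with DMSO and 100% = unstimulated wells without agonist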
CCR6 antagonist: CCR6 receptor antagonists, primary screen, cell-based, CHO-K1, luminescence, beta-arrestin, uHTS; C-C chemokine receptor type 6 (Homo sapiens), P51684; hit rate 0.49% among 340,000; inhibition, % at 20 µM; CHO-K1 CCR6 PathHunter beta-arrestin, CCL20-stimulated;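 active = compounds whose inhibition of the agonist-driven luminescence signal at 20 µM reaches about 50%, limit read from the data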;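 also: cells stimulated with CCL20 at 14 nM final; plate controls were DMSO with CCL20 for no effect and DMSO without agonist for full effect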
EBI2 antag: EBI2 receptor antagonists, beta-arrestin recruitment, primary screen, cell-based, luminescence, 7a,25-OHC stimulation, uHTS | G-protein coupled receptor 183 (Homo sapiens), P32249 | 7a,25-OHC stimulated | inhibition, % at 5 µM | hit rate 0.81% among 360,000 | AID 651636, 2012; in the data active = inhibition above about 38%;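 also: enzyme fragment complementation signal reports receptor beta-arrestin coupling in cells; 0% = agonist plus DMSO wells and 100% = wells without agonist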
EBI2 conf: EBI2 antagonist hit retest, beta-arrestin, confirmation, cell-based, single concentration, luminescence, 7a,25-OHC stimulation | shares compounds with EBI2 antag | 7a,25-OHC antagonism | inhibition, % at 5 µM | hit rate 29% among 2,400;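 active = inhibition of at least 50%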
EBI2 agonist: EBI2 agonist activity of antagonist hits, confirmation, counter-screen for EBI2 antagonist project, cell-based, single concentration, agonist mode, luminescence; shares compounds with EBI2 antag; EBI2-expressing cells, 60 min; 0% vehicle, 100% 7α,25-dihydroxycholesterol control; activation, % at 5 µM; 2,400 tested, under 10 active; AID 652000, 2013;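 active = activation of at least 50%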
bGal cs: E. coli beta-galactosidase enzyme inhibition, confirmation, counter-screen for EBI2 antagonist project, biochemical, luminescence, single concentration. shares compounds with EBI2 antag. purified beta-galactosidase, luminescent Galacton Star, 15 min. inhibition, % at 5 µM. hit rate 1% among 2,400;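 active = replicate-average signal at least 3 plate SD below neutral wells, shown as high inhibition, flagging enzyme-inhibiting false positives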;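 also: 0% = DMSO wells with enzyme and 100% = wells lacking enzyme; higher means stronger loss of beta-gal luminescence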
Starred values were filed as active, the others as inactive; . = not tested or not shown.

SMILES	APJ ag	APJ antagonist	CXCR6 inh	CCR6 antagonist	EBI2 antag	EBI2 conf	EBI2 agonist	bGal cs
COc1cc(OC)cc(C(=O)N2CCN(C(=O)c3ccc(-c4ccccc4)cc3)CC2)c1	-1	-12	1	-6	89*	67*	-1	-1
C=C(C(=O)Oc1c(C(C)(C)C)cccc1C(C)(C)C)c1ccccc1	-5	-11	-5	29	-9	.	.	.
Cc1ccc(CONC(=O)c2ccc(OC(F)F)cc2)cc1	0	18	-4	6	78*	71*	0	8
COc1ccc(OCC(=O)N2CCN(C(=O)Cc3ccccc3)CC2)cc1	-2	5	1	9	76*	49	1	5
Cn1c(-c2ccccc2)cc(=NNS(C)(=O)=O)c2cc(S(=O)(=O)O)ccc21	.	.	2	.	-43	.	.	.
CC(=O)c1ccc(NC(=O)C(Cc2ccccc2)n2cccc2)cc1 (configuration not stated)	-1	-16	6	11	-14	.	.	.
CCOc1ccc(NC(=S)N(CCCN2CCOCC2)Cc2cn(C)c3ccccc23)cc1	-4	12	5	12	44*	10	0	7
COC(C(=O)N/N=C(\C)c1ccc(C(C)(C)C)cc1)c1ccccc1 (configuration not stated)	-5	-14	5	17	65*	24	-1	-10
COc1ccc(C(CNC(=O)C(C)Oc2ccc(Br)cc2)N2CCCCC2)cc1 (configuration not stated)	-5	-6	8	12	2	.	.	.
CCN(CC)CCSc1nnc2c3ccccc3n(Cc3ccccc3)c2n1	0	10	16	21	54*	21	1	1
COc1ccc(-c2cc(-c3ccc(Br)cc3)nc3ncnn23)cc1OC	0	6	2	9	60*	17	1	8
CC(=O)Nc1ccc(C=NNc2ccc([N+](=O)[O-])cc2S(=O)(=O)Nc2ccccc2C(=O)O)cc1	-4	12	22	34	3	.	.	.
Cc1ccccc1Cn1c(=O)n(-c2ccccc2)c(=O)c2ccc(C(=O)NCc3ccco3)cc21	-6	6	6	.	0	.	.	.
COc1ccccc1N1CCN(C(=O)c2cc(-c3ccc4c(c3)OCO4)on2)CC1	-4	-29	-2	-5	67*	46	1	3
CCCCOC(=O)c1ccc(NC(=O)CSC2=Nc3ccccc3C3CC=NN23)cc1 (configuration not stated)	-2	-5	12	15	59*	16	0	9
Cc1nn(-c2ccccc2)c(C)c1/C=N/NC(=O)c1cc(-c2cccs2)[nH]n1	-1	5	2	25	5	.	.	.
C#CCN1C=CC(=O)[C@@H](OC(=O)NCCC)[C@H]1c1ccccc1Br	.	.	-1	6	1	.	.	.
O=C(c1ccc(F)cc1)N1CCN(Cc2ccccc2)CC1	-1	-1	-4	-1	9	.	.	.
O=C(NCCCN1CCOCC1)c1cc(-c2ccc(Cl)s2)nc2ccccc12	-2	-17	0	6	1	.	.	.
OC[C@@H]1CN(Cc2cccc(C(F)(F)F)c2)C[C@H](n2cnc3c(NC4CC4)ncnc32)O1	.	.	-4	.	65*	62*	3	9

From PubChem BioAssay
